In ChEMBL document CHEMBL1125872, “Antiulcer agents. 5. Inhibition of gastric H+/K(+)-ATPase by substituted imidazo[1,2-a]pyridines and related analogues and its implication in modeling the high affinity potassium ion binding site of the gastric proton pump enzyme” (J Med Chem, 1991):

Legend:
[1] = Compound was evaluated for the ability to inhibit purified H+/K+ -ATPase at pH 7.4, by using gastric membrane vesicles prepared from hog stomach.; type: functional, tissue-based, Sus scrofa
Outline: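 Lyophilized, K+-permeable hog gastric membrane vesicles (10 μg) preincubated with inhibitor 30 min at 37 °C in 2 mM Pipes-Tris pH 7.4 with 10 mM KCl. Reaction started with 2 mM ATP/2 mM MgCl2. Read-out is inorganic phosphate release. K+-stimulated activity = total minus basal Mg2+ activity. Inhibitors added from methanol, final 1%. IC50 = 50% inhibition.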

Oryctolagus cuniculus = species on record: Oryctolagus cuniculus; assay: The percent of compound protonated at pH 7.4.; type: functional
[2] = Compound was evaluated for the ability to inhibitH+/K+ -ATPase formation in rabbit gastric glands.; type: functional, tissue-based, Oryctolagus cuniculus, Stomach
Outline: (§1)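 Isolated rabbit gastric glands (collagenase-digested corpus mucosa, 37 °C ~1 h, rinsed, in respiratory medium pH 7.4). 10 mg wet weight glands incubated in RM with 0.05 μCi [14C]aminopyrine, stimulated with 10^-4 M histamine, 37 °C, 1 h shaking. Acid formation read as aminopyrine uptake. Inhibitors diluted in methanol, final 1%. IC50 = 50% inhibition.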

[3] = Inhibitory activity against histamine-stimulated gastric acid secretion in adult mengrel dogs, with surgically prepared Heidenhain pouches after intravenous administration; type: functional; details: Canis lupus familiaris, Stomach
Outline: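 Adult mongrel dogs with surgically prepared Heidenhain pouches, acid secretion stimulated by histamine. Intravenous dosing, 0.1-5 mg/kg. Acid output reduction measured against the non-drug control in the same animal. ED50 from linear regression, with 95% confidence limits.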

[4] = pKa value of the compound.; type: physicochemical
[5] = Inhibitory activity against histamine-stimulated gastric acid secretion in adult mengrel dogs, with surgically prepared Heidenhain pouches after peroral administration; type: functional; details: Canis lupus familiaris, Stomach, po
Outline: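 Heidenhain pouch mongrel dogs under histamine-stimulated acid secretion, oral dosing 2-8 mg/kg. Reduction in acid output taken relative to the untreated control value in the same dog. ED50 by linear regression, with 95% confidence limits.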

Sus scrofa = species on record: Sus scrofa; assay: The percent of compound protonated at pH 7.4 in purified H+/K+ -ATPase from hog stomach.
[6] = Compound was evaluated for the ability to inhibit H+/K+ -ATPase formation in rabbit gastric glands.; type: functional, tissue-based, Oryctolagus cuniculus, Stomach; outline: as §1

SMILES	IC50 [1] [uM l-1]	Protonated (Oryctolagus cuniculus) [%]	IC50 [2] [uM l-1]	ED50 [3] [mg/kg]	pKa [4]	ED50 [5] [mg/kg]	Protonated (Sus scrofa) [%]	IC50 [6] [uM l-1]
Cc1nc2c(/C=C/c3ccccc3)cccn2c1C	1.68	38.7	0.99	0.7	7.2	4.8	–	–
Cc1nc2c(OCc3ccccc3)cccn2c1N	0.89	–	–	–	6.81	–	20.4	0.31
Cc1nc2c(OCc3ccccc3)nccn2c1N	178	–	–	–	4.6	–	0.158	8.08
Cc1nc2c3c(ccn2c1CC#N)CCC(c1ccccc1)O3 (racemic)	0.092	–	–	–	6	–	3.83	0.064
Cc1nc2c(C/C=C/c3ccccc3)cccn2c1CC#N	206	–	–	–	6	–	3.83	442
Cc1nc2c(CCc3ccccc3)cccn2c1N	2.1	–	–	–	7.3	–	44.3	1.46
Cc1nc2c(/C=C/Cc3ccccc3)cccn2c1CC#N	14	–	–	–	5.7	–	1.96	3.8
Cc1nc2c(/C=C/Cc3ccccc3)cccn2c1N	8.6	–	–	–	6.75	–	18.3	14.1
Cc1ccn2c(CC#N)c(C)nc2c1OCc1ccccc1	13.7	–	–	–	5.67	–	1.83	0.4
Cc1nc2c(OCc3ccccc3)cccn2c1CC#N	–	–	–	–	5.5	–	–	–
Cc1nc2c(CCc3ccccc3)cccn2c1CC#N	2	–	–	0.1	6	> 4.4	3.83	0.13
Cc1nc2c(/C=C\c3ccccc3)cccn2c1C	28.4	38.7	17.5	–	7.2	–	–	–
